Measured values as given in ChEMBL document CHEMBL1955742, “Synthesis and SAR studies of phenanthroindolizidine and phenanthroquinolizidine alkaloids as potent anti-tumor agents” (2012).

Assays:
Format in all cases: functional
HL-60 [1] = assay: Antiproliferative activity against human HL60 cells after 72 hrs by SRB assay
Outline: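 HL60 human promyelocytic leukemia cells were seeded and grown for 24 h, then given compounds and cultured for another 72 h. Read-out was SRB, per the table footnote. GI50 was obtained by the Logit method from three or more independent experiments.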

A549 [2] = assay: Antiproliferative activity against human A549 cells after 72 hrs by MTT assay
Outline: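 A549 human lung adenocarcinoma epithelial cells were seeded and grown for 24 h, then exposed to compounds for a further 72 h. Proliferation was read by MTT, as assigned in the table footnote. GI50 was calculated by the Logit method from at least three independent experiments.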

HL-60 [3] = assay: Antiproliferative activity against human HL60 cells at 10^-8 mol/L after 72 hrs by SRB assay; conditions: HL-60, 72 h
HL-60 [4] = assay: Antiproliferative activity against human HL60 cells at 10^-7 mol/L after 72 hrs by SRB assay; conditions: HL-60, 72 h
HL-60 [5] = assay: Antiproliferative activity against human HL60 cells at 10^-6 mol/L after 72 hrs by SRB assay; conditions: HL-60, 72 h
A549 [6] = assay: Antiproliferative activity against human A549 cells at 10^-6 mol/L after 72 hrs by MTT assay; conditions: A549, 72 h
A549 [7] = assay: Antiproliferative activity against human A549 cells at 10^-8 mol/L after 72 hrs by MTT assay; conditions: A549, 72 h
A549 [8] = assay: Antiproliferative activity against human A549 cells at 10^-7 mol/L after 72 hrs by MTT assay; conditions: A549, 72 h

SMILES: COc1ccc2c3c(c4cc(OC)c(OC)cc4c2c1)CN1CCC[C@H]1[C@H]3O
- GI50 (HL-60 [1]; Homo sapiens, HL-60, 72 h): < 1 nM
- GI50 (A549 [2]; Homo sapiens, A549, 72 h): 30 nM

SMILES: COc1ccc2c3c(c4cc(OC)c(OC)cc4c2c1)CN1CCC[C@@H]1[C@@H]3O
- GI50 (HL-60 [1]; Homo sapiens, HL-60, 72 h): 300 nM
- GI50 (A549 [2]; Homo sapiens, A549, 72 h): 3700 nM

SMILES: COc1ccc2c3c(c4cc(OC)c(OC)cc4c2c1)CN1CCC[C@H]1C3
- GI50 (HL-60 [1]; Homo sapiens, HL-60, 72 h): 60 nM
- GI50 (A549 [2]; Homo sapiens, A549, 72 h): 90 nM

SMILES: COc1ccc2c3c(c4cc(OC)c(OC)cc4c2c1)[C@H](NC(C)=O)[C@@H]1CCCN1C3
- GI50 (HL-60 [1]; Homo sapiens, HL-60, 72 h): 50 nM
- GI50 (A549 [2]; Homo sapiens, A549, 72 h): 50 nM

SMILES: COc1ccc2c3c(c4cc(OC)c(OC)cc4c2c1)CN1CCC[C@@H]1C3
- GI50 (HL-60 [1]; Homo sapiens, HL-60, 72 h): 300 nM
- GI50 (A549 [2]; Homo sapiens, A549, 72 h): 700 nM

SMILES: COc1cc2c3c(c4cc(OC)c(OC)cc4c2cc1OC)[C@H](O)[C@H]1CCCN1C3
- inhibition at 0.01 µM (HL-60 [3]): 12.1%
- inhibition at 0.1 µM (HL-60 [4]): 16.1%
- inhibition at 1 µM (HL-60 [5]): 27%
- inhibition at 1 µM (A549 [6]): 17.9%
- inhibition at 0.01 µM (A549 [7]): 5%
- inhibition at 0.1 µM (A549 [8]): 5.6%

SMILES: COc1ccc2c3c(c4cc(OC)c(OC)cc4c2c1)[C@H](O)[C@@H]1CCCN1C3
- GI50 (HL-60 [1]; Homo sapiens, HL-60, 72 h): > 10000 nM
- GI50 (A549 [2]; Homo sapiens, A549, 72 h): > 10000 nM

SMILES: COc1ccc2c3c(c4cc(OC)c(OC)cc4c2c1)[C@@H](O)[C@H]1CCCN1C3
- GI50 (HL-60 [1]; Homo sapiens, HL-60, 72 h): > 10000 nM
- GI50 (A549 [2]; Homo sapiens, A549, 72 h): > 10000 nM

SMILES: COc1cc2c3c(c4cc(OC)c(OC)cc4c2cc1OC)[C@H](N)[C@@H]1CCCN1C3
- GI50 (HL-60 [1]; Homo sapiens, HL-60, 72 h): 300 nM
- GI50 (A549 [2]; Homo sapiens, A549, 72 h): 1100 nM

SMILES: COc1ccc2c3c(c4cc(OC)c(OC)cc4c2c1)[C@H](N)[C@@H]1CCCN1C3
- GI50 (HL-60 [1]; Homo sapiens, HL-60, 72 h): 1600 nM
- GI50 (A549 [2]; Homo sapiens, A549, 72 h): 400 nM

SMILES: COc1ccc2c3c(c4cc(OC)c(OC)cc4c2c1)CN1CCC[C@H]1[C@H]3N
- GI50 (HL-60 [1]; Homo sapiens, HL-60, 72 h): 50 nM
- GI50 (A549 [2]; Homo sapiens, A549, 72 h): 100 nM

SMILES: COc1cc2c3c(c4cc(OC)c(OC)cc4c2cc1OC)[C@H](NC(C)=O)[C@@H]1CCCN1C3
- GI50 (HL-60 [1]; Homo sapiens, HL-60, 72 h): > 10000 nM
- GI50 (A549 [2]; Homo sapiens, A549, 72 h): > 10000 nM

SMILES: COc1ccc2c3c(c4cc(OC)c(OC)cc4c2c1)CN1CCC[C@H]1[C@H]3NC(C)=O
- GI50 (HL-60 [1]; Homo sapiens, HL-60, 72 h): 1200 nM
- GI50 (A549 [2]; Homo sapiens, A549, 72 h): 1500 nM

SMILES: COc1cc2c3c(c4cc(OC)c(OC)cc4c2cc1OC)[C@H](NC(=O)C(C)(C)C)[C@@H]1CCCN1C3
- GI50 (HL-60 [1]; Homo sapiens, HL-60, 72 h): > 10000 nM
- GI50 (A549 [2]; Homo sapiens, A549, 72 h): > 10000 nM

SMILES: COc1ccc2c3c(c4cc(OC)c(OC)cc4c2c1)[C@H](NC(=O)C(C)(C)C)[C@@H]1CCCN1C3
- GI50 (HL-60 [1]; Homo sapiens, HL-60, 72 h): > 10000 nM
- GI50 (A549 [2]; Homo sapiens, A549, 72 h): > 10000 nM

SMILES: COc1ccc2c3c(c4cc(OC)c(OC)cc4c2c1)CN1CCC[C@H]1[C@H]3NC(=O)C(C)(C)C
- GI50 (HL-60 [1]; Homo sapiens, HL-60, 72 h): > 10000 nM
- GI50 (A549 [2]; Homo sapiens, A549, 72 h): > 10000 nM

SMILES: COc1cc2c3c(c4cc(OC)c(OC)cc4c2cc1OC)CN1CCCC[C@H]1C3
- GI50 (HL-60 [1]; Homo sapiens, HL-60, 72 h): < 1 nM
- GI50 (A549 [2]; Homo sapiens, A549, 72 h): 60 nM

SMILES: COc1cc2c3c(c4cc(OC)c(OC)cc4c2cc1OC)CN1CCCC[C@@H]1C3
- GI50 (HL-60 [1]; Homo sapiens, HL-60, 72 h): < 1 nM
- GI50 (A549 [2]; Homo sapiens, A549, 72 h): < 1 nM

SMILES: COc1ccc2c3c(c4cc(OC)c(OC)cc4c2c1)C[C@@H]1CCCCN1C3
- GI50 (HL-60 [1]): < 1 nM
- GI50 (A549 [2]): < 1 nM

SMILES: COc1ccc2c3c(c4cc(OC)c(OC)cc4c2c1)CN1CCCC[C@H]1C3
- GI50 (HL-60 [1]; Homo sapiens, HL-60, 72 h): 600 nM
- GI50 (A549 [2]; Homo sapiens, A549, 72 h): 700 nM

SMILES: COc1ccc2c3c(c4cc(OC)c(OC)cc4c2c1)CN1CCCC[C@@H]1C3
- GI50 (HL-60 [1]; Homo sapiens, HL-60, 72 h): 500 nM
- GI50 (A549 [2]; Homo sapiens, A549, 72 h): 900 nM

SMILES: COc1cc2c3c(c4cc(OC)c(OC)cc4c2cc1OC)[C@H](O)[C@@H]1CCCCN1C3
- GI50 (HL-60 [1]; Homo sapiens, HL-60, 72 h): 300 nM
- GI50 (A549 [2]; Homo sapiens, A549, 72 h): 400 nM

SMILES: COc1cc2c3c(c4cc(OC)c(OC)cc4c2cc1OC)[C@@H](O)[C@H]1CCCCN1C3
- GI50 (HL-60 [1]; Homo sapiens, HL-60, 72 h): < 1 nM
- GI50 (A549 [2]; Homo sapiens, A549, 72 h): 70 nM

SMILES: COc1ccc2c3c(c4cc(OC)c(OC)cc4c2c1)[C@H](O)[C@@H]1CCCCN1C3
- GI50 (HL-60 [1]; Homo sapiens, HL-60, 72 h): 40 nM
- GI50 (A549 [2]; Homo sapiens, A549, 72 h): 1000 nM

SMILES: COc1ccc2c3c(c4cc(OC)c(OC)cc4c2c1)CN1CCCC[C@H]1[C@H]3O
- GI50 (HL-60 [1]; Homo sapiens, HL-60, 72 h): < 1 nM
- GI50 (A549 [2]; Homo sapiens, A549, 72 h): 400 nM

SMILES: COc1ccc2c3c(c4cc(OC)c(OC)cc4c2c1)CN1CCCC[C@@H]1[C@@H]3O
- GI50 (HL-60 [1]; Homo sapiens, HL-60, 72 h): < 1 nM
- GI50 (A549 [2]; Homo sapiens, A549, 72 h): 300 nM

SMILES: COc1cc2c3c(c4cc(OC)c(OC)cc4c2cc1OC)[C@@H](O)[C@@H]1CCCN1C3
- inhibition at 0.01 µM (HL-60 [3]): 3.9%
- inhibition at 0.1 µM (HL-60 [4]): 8.2%
- inhibition at 1 µM (HL-60 [5]): 49.8%
- inhibition at 1 µM (A549 [6]): 50%
- inhibition at 0.01 µM (A549 [7]): 5.2%
- inhibition at 0.1 µM (A549 [8]): 8.2%

SMILES: COc1ccc2c3c(c4cc(OC)c(OC)cc4c2c1)[C@@H](O)[C@H]1CCCCN1C3
- GI50 (HL-60 [1]; Homo sapiens, HL-60, 72 h): < 1 nM
- GI50 (A549 [2]; Homo sapiens, A549, 72 h): 20 nM

SMILES: COc1cc2c3c(c4cc5c(cc4c2cc1OC)OCO5)CC1CCCN1C3 (racemic)
- inhibition at 0.01 µM (HL-60 [3]): 11.7%
- inhibition at 0.1 µM (HL-60 [4]): 9.4%
- inhibition at 1 µM (HL-60 [5]): 62.9%
- inhibition at 1 µM (A549 [6]): 70.3%
- inhibition at 0.01 µM (A549 [7]): 15.9%
- inhibition at 0.1 µM (A549 [8]): 22.4%

SMILES: COc1cc2c3c(c4cc5c(cc4c2cc1OC)OCO5)CN1CCCC1C3 (racemic)
- inhibition at 0.01 µM (HL-60 [3]): 14.8%
- inhibition at 0.1 µM (HL-60 [4]): 56.4%
- inhibition at 1 µM (HL-60 [5]): 88.4%
- inhibition at 1 µM (A549 [6]): 80.9%
- inhibition at 0.01 µM (A549 [7]): 16.9%
- inhibition at 0.1 µM (A549 [8]): 51.6%

SMILES: c1c2c(cc3c1c1c(c4cc5c(cc43)OCO5)CN3CCCC3C1)OCO2 (racemic)
- inhibition at 0.01 µM (HL-60 [3]): 10.4%
- inhibition at 0.1 µM (HL-60 [4]): 8.3%
- inhibition at 1 µM (HL-60 [5]): 13.6%
- inhibition at 1 µM (A549 [6]): 40.8%
- inhibition at 0.01 µM (A549 [7]): 5.7%
- inhibition at 0.1 µM (A549 [8]): 5.2%

SMILES: c1c2c(cc3c1c1c(c4cc5c(cc43)OCCO5)CN3CCCC3C1)OCCO2 (racemic)
- inhibition at 0.01 µM (HL-60 [3]): 0%
- inhibition at 0.1 µM (HL-60 [4]): 8.2%
- inhibition at 1 µM (HL-60 [5]): 11.2%
- inhibition at 1 µM (A549 [6]): 38.6%
- inhibition at 0.01 µM (A549 [7]): 8.7%
- inhibition at 0.1 µM (A549 [8]): 6.3%

SMILES: COc1ccc2c3c(c4cc(OC)c(OC)cc4c2c1)C[C@H]1CCCN1C3 [(-)-ANTOFINE]
- GI50 (HL-60 [1]; Homo sapiens, HL-60, 72 h): < 1 nM
- GI50 (A549 [2]; Homo sapiens, A549, 72 h): 10 nM

SMILES: COc1cc2c3c(c4cc(OC)c(OC)cc4c2cc1OC)CN1CCC[C@H]1C3 [(S)-TYLOPHORINE]
- GI50 (HL-60 [1]; Homo sapiens, HL-60, 72 h): 10 nM
- GI50 (A549 [2]; Homo sapiens, A549, 72 h): 700 nM

SMILES: COc1ccc2c3c(c4cc(OC)c(OC)cc4c2c1)C[C@H]1CCCCN1C3 [CRYPTOPLEURINE]
- GI50 (HL-60 [1]; Homo sapiens, HL-60, 72 h): < 1 nM
- GI50 (A549 [2]; Homo sapiens, A549, 72 h): < 1 nM

SMILES: COc1ccc2c3c(c4cc(OC)c(OC)cc4c2c1)C[C@@H]1CCCN1C3 [HYPOESTESTATIN 1]
- GI50 (HL-60 [1]; Homo sapiens, HL-60, 72 h): 200 nM
- GI50 (A549 [2]; Homo sapiens, A549, 72 h): 300 nM

SMILES: COc1cc2c3c(c4cc(OC)c(OC)cc4c2cc1OC)CN1CCC[C@@H]1C3 [TYLOPHORINE]
- GI50 (HL-60 [1]; Homo sapiens, HL-60, 72 h): 100 nM
- GI50 (A549 [2]; Homo sapiens, A549, 72 h): 500 nM
